In ChEMBL document CHEMBL1128434, “Gonadotropin-releasing hormone antagonists: novel members of the azaline B family” (1995):
Values belong to the compound of their own block, whether it stands above or below them.

What was measured:
[1] = species on record: Rattus norvegicus; test: Effect in the anti ovulatory assay (AOA) in rats expressed as no. of rats ovulating/No of rats treated at 50 mg; 4/7; assay type: functional
[2] = species on record: Rattus norvegicus; test: Effect in the anti ovulatory assay (AOA) in rats expressed as no. of rats ovulating/No of rats treated at 2.0 mg; 1/10; assay type: functional
[3] = biological target: T1, Gonadotropin-releasing hormone receptor (Rattus norvegicus) (UniProt P30969); test: Duration of action, measured using castrated male rat assay to inhibit luteinizing hormone release.; fully active at 24 hr but not at 48 hr; assay type: functional
T1 sequence (whole entry): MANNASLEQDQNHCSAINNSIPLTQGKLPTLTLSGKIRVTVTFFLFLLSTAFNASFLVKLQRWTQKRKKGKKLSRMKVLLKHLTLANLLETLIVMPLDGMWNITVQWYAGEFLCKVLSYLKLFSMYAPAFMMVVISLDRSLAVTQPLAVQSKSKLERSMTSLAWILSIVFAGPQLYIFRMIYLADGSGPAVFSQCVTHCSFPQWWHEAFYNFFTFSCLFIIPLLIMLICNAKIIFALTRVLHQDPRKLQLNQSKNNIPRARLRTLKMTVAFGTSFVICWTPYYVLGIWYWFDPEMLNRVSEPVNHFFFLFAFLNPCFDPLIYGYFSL

[4] = biological target: T1, Gonadotropin-releasing hormone receptor (Rattus norvegicus); test: In vitro potency to inhibit GnRH-mediated LH secretion by cultured pituitary cells relative to [Ac-delta-Pro1,DFpa2,DTrp36]GnRH.; assay type: functional, cell-based; details: Pituitary gland cell
Procedure, shortened: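 Dispersed rat pituitary cells in culture; antagonist inhibition of GnRH-stimulated LH secretion. Potency expressed relative to standard antagonist [Ac-Δ3Pro1,D4FPhe2,DTrp3,6]GnRH taken as 1.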

[5] = biological target: T1, Gonadotropin-releasing hormone receptor (Rattus norvegicus); test: Duration of action measured using castrated male rat assay to inhibit luteinizing hormone release.; fully active at 72 hr; assay type: functional
[6] = species on record: Rattus norvegicus; test: Effect in the anti ovulatory assay (AOA) in rats expressed as no. of rats ovulating/No of rats treated at 2.5 mg; 0/6; assay type: functional
[7] = species on record: Rattus norvegicus; test: Effect in the anti ovulatory assay (AOA) in rats expressed as no. of rats ovulating/No of rats treated at 1.0 mg; 9/18; assay type: functional
[8] = species on record: Rattus norvegicus; test: Effect in the anti ovulatory assay (AOA) in rats expressed as no. of rats ovulating/No of rats treated at 2.5 mg; 4/8; assay type: functional
[9] = species on record: Rattus norvegicus; test: Effect in the anti ovulatory assay (AOA) in rats expressed as no. of rats ovulating/No of rats treated at 1.0 mg; 2/2; assay type: functional
[10] = biological target: T1, Gonadotropin-releasing hormone receptor (Rattus norvegicus); test: Effect in the anti ovulatory assay (AOA) in rats expressed as no. of rats ovulating/No of rats treated at 2.5 mg; 0/8; assay type: functional
[11] = species on record: Rattus norvegicus; test: Duration of action measured using castrated male rat assay to inhibit luteinizing hormone release.; fully active at 48 hr but not at 72 hr; assay type: functional
[12] = species on record: Rattus norvegicus; test: Effect in the anti ovulatory assay (AOA) in rats expressed as no. of rats ovulating/No of rats treated at 1.0 mg; 8/8; assay type: functional
[13] = species on record: Rattus norvegicus; test: Effect in the anti ovulatory assay (AOA) in rats expressed as no. of rats ovulating/No of rats treated at 25 mg; 0/3; assay type: functional
[14] = species on record: Rattus norvegicus; test: Effect in the anti ovulatory assay (AOA) in rats expressed as no. of rats ovulating/No of rats treated at 10 mg; 2/6; assay type: functional
[15] = species on record: Rattus norvegicus; test: Effect in the anti ovulatory assay (AOA) in rats expressed as no. of rats ovulating/No of rats treated at 1.0 mg; 1/10; assay type: functional
[16] = species on record: Rattus norvegicus; test: Effect in the anti ovulatory assay (AOA) in rats expressed as no. of rats ovulating/No of rats treated at 1.0 mg; 7/14; assay type: functional

SMILES: CC(=O)N[C@H](Cc1ccc2ccccc2c1)C(=O)N[C@H](Cc1ccc(Cl)cc1)C(=O)N[C@H](Cc1cccnc1)C(=O)N[C@@H](CO)C(=O)N[C@@H](Cc1ccc(Nc2n[nH]c(N)n2)cc1)C(=O)N[C@H](Cc1ccc(Nc2n[nH]c(N)n2)cc1)C(=O)N[C@@H](CC(C)C)C(=O)N[C@@H](Cc1ccc(NC(C)C)cc1)C(=O)N1CCC[C@H]1C(=O)N[C@H](C)N
- No. of rats ovulated [1]: 4

- Duration of action [3]: 24 h
- Relative potency [4]: 0.23
SMILES: CC(=O)N[C@H](Cc1ccc2ccccc2c1)C(=O)N[C@H](Cc1ccc(Cl)cc1)C(=O)N[C@H](Cc1cccnc1)C(=O)N[C@@H](CO)C(=O)N[C@@H](CCCCNc1n[nH]c(N)n1)C(=O)N[C@H](CCCCNc1n[nH]c(N)n1)C(=O)N[C@@H](CC(C)C)C(=O)N[C@@H](CCCCNC(C)C)C(=O)N1CCC[C@H]1C(=O)N[C@H](C)N
- No. of rats ovulated [2]: 1

- Duration of action [5]: 72 h
- Relative potency [4]: 0.52
SMILES: CC(=O)N[C@H](Cc1ccc2ccccc2c1)C(=O)N[C@H](Cc1ccc(Cl)cc1)C(=O)N[C@H](Cc1cccnc1)C(=O)N[C@@H](CO)C(=O)N[C@@H](Cc1ccc(NC(=O)CCNc2n[nH]c(N)n2)cc1)C(=O)N[C@H](Cc1ccc(NC(=O)CCNc2n[nH]c(N)n2)cc1)C(=O)N[C@@H](CC(C)C)C(=O)N[C@@H](CCCCNC(C)C)C(=O)N1CCC[C@H]1C(=O)N[C@H](C)N
- No. of rats ovulated [6]: 0
- No. of rats ovulated [7]: 9

SMILES: CC(=O)N[C@H](Cc1ccc2ccccc2c1)C(=O)N[C@H](Cc1ccc(Cl)cc1)C(=O)N[C@H](Cc1cccnc1)C(=O)N[C@@H](CO)C(=O)N[C@@H](Cc1ccc(NC(=O)C2CCC(=O)N2)cc1)C(=O)N[C@H](Cc1ccc(NC(=O)C2CCC(=O)N2)cc1)C(=O)N[C@@H](CC(C)C)C(=O)N[C@@H](CCCCNC(C)C)C(=O)N1CCC[C@H]1C(=O)N[C@H](C)N (some centres not stated)
- No. of rats ovulated [8]: 4
- No. of rats ovulated [9]: 2

- No. of rats ovulated [10]: 0
SMILES: CC(=O)Nc1ccc(C[C@H](NC(=O)[C@H](CO)NC(=O)[C@@H](Cc2cccnc2)NC(=O)[C@@H](Cc2ccc(Cl)cc2)NC(=O)[C@@H](Cc2ccc3ccccc3c2)NC(C)=O)C(=O)N[C@H](Cc2ccc(NC(C)=O)cc2)C(=O)N[C@@H](CC(C)C)C(=O)N[C@@H](CCCCNC(C)C)C(=O)N2CCC[C@H]2C(=O)N[C@@H](C)N)cc1
- Duration of action [11]: 48 h
- No. of rats ovulated [12]: 8

SMILES: CC(=O)Nc1ccc(C[C@H](NC(=O)[C@H](CO)NC(=O)[C@@H](Cc2cccnc2)NC(=O)[C@@H](Cc2ccc(Cl)cc2)NC(=O)[C@H](Cc2ccc3ccccc3c2)NC(C)=O)C(=O)N[C@H](Cc2ccc(NC(C)=O)cc2)C(=O)N[C@@H](CC(C)C)C(=O)N[C@@H](CCCCNC(C)C)C(=O)N2CCC[C@H]2C(=O)N[C@H](C)N)cc1
- No. of rats ovulated [13]: 0
- No. of rats ovulated [14]: 2

- Duration of action [5]: 72 h
- No. of rats ovulated [10]: 0
SMILES: CCC(=O)Nc1ccc(C[C@H](NC(=O)[C@H](CO)NC(=O)[C@@H](Cc2cccnc2)NC(=O)[C@@H](Cc2ccc(Cl)cc2)NC(=O)[C@@H](Cc2ccc3ccccc3c2)NC(C)=O)C(=O)N[C@H](Cc2ccc(NC(=O)CC)cc2)C(=O)N[C@@H](CC(C)C)C(=O)N[C@@H](CCCCNC(C)C)C(=O)N2CCC[C@H]2C(=O)N[C@H](C)N)cc1
- No. of rats ovulated [15]: 4

- Duration of action [5]: 72 h
- No. of rats ovulated [10]: 0
- Relative potency [4]: 0.82
SMILES: CC(=O)Nc1ccc(C[C@@H](NC(=O)[C@H](Cc2ccc(Nc3n[nH]c(N)n3)cc2)NC(=O)[C@H](CO)NC(=O)[C@@H](Cc2cccnc2)NC(=O)[C@@H](Cc2ccc(Cl)cc2)NC(=O)[C@@H](Cc2ccc3ccccc3c2)NC(C)=O)C(=O)N[C@@H](CC(C)C)C(=O)N[C@@H](CCCCNC(C)C)C(=O)N2CCC[C@H]2C(=O)N[C@H](C)N)cc1
- No. of rats ovulated [16]: 7
